From ChEMBL document CHEMBL1649120, “Differential effects of inhibiting chitin and 1,3-{beta}-D-glucan synthesis in ras and calcineurin mutants of Aspergillus fumigatus” (2009)
Calls of active or inactive are those of the source. The calls are words filed in the database; no cut-off is given here. *1 amine or outer side, *2 acyl side, *3 side chain or, on linkers, in order; H or OH if unused. Where a SMILES comes first, the peptide text is derived from it. Bridges are numbered along the chain shown (N, C = ends). [ ]: non-standard residue; d: D form. The star is where a group is joined. pTerphenylCO(4''-OnC5H11) = CCCCCOc1ccc(-c2ccc(-c3ccc(C(=O)*)cc3)cc2)cc1; Orn(4R-OH,5R-OH) = O=C([C@H](C[C@@H](O)[C@@H](O)N[*:3])N[*:1])[*:2]; hTyr(3S-OH,4S-OH) = N[C@H](C(=O)O)[C@H](O)[C@@H](O)c1ccc(O)cc1; Pro(3S-OH,4S-Me) = C[C@H]1CN[C@H](C(=O)O)[C@H]1O; Hyp = O=C(O)[C@@H]1C[C@@H](O)CN1

Assays:
[1] = tested on: Aspergillus fumigatus; assay: Antifungal activity against Aspergillus fumigatus H237 expressing rasA gene assessed as abnormal hyphal growth by CLSI method; assay type: functional; details: read-out: MEC
Summary of the method: (§1)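 MEC by CLSI broth microdilution in RPMI 1640. Conidia were incubated with or without drug for 48 h at 37°C, in triplicate.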

[2] = tested on: Aspergillus fumigatus; assay: Antifungal activity against rasA deficient Aspergillus fumigatus H237 assessed as abnormal hyphal growth by CLSI method; assay type: functional; details: read-out: MEC; summary of the method: as §1
[3] = tested on: Aspergillus fumigatus; assay: Antifungal activity against Aspergillus fumigatus H237 expressing dominant-active rasA gene assessed as abnormal hyphal growth by CLSI method; assay type: functional; details: read-out: MEC; summary of the method: as §1
[4] = tested on: Aspergillus fumigatus; assay: Antifungal activity against cnaA deficient Aspergillus fumigatus Af293 assessed as inhibition of hyphal growth at germling stage at 1 ug/ml by CLSI method; assay type: functional, organism-based
Summary of the method: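 Conidia were grown as for CLSI susceptibility testing in RPMI 1640 with or without echinocandin (1 μg/ml) for 48 h at 37°C. Hyphal morphology was then examined by bright-field microscopy.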

[5] = tested on: Aspergillus fumigatus; assay: Antifungal activity against Aspergillus fumigatus H237 assessed as abnormal hyphal growth by CLSI method; assay type: functional; details: read-out: MEC; summary of the method: as §1
[6] = tested on: Aspergillus fumigatus; assay: Antifungal activity against crzA deficient Aspergillus fumigatus Af293 assessed as abnormal hyphal growth by CLSI method; assay type: functional; details: read-out: MEC; summary of the method: as §1
[7] = tested on: Aspergillus fumigatus; assay: Antifungal activity against Aspergillus fumigatus Af293 assessed as abnormal hyphal growth by CLSI method; assay type: functional; details: read-out: MEC; summary of the method: as §1
[8] = tested on: Aspergillus fumigatus; assay: Antifungal activity against Aspergillus fumigatus Af293 expressing crzA gene assessed as abnormal hyphal growth by CLSI method; assay type: functional; details: read-out: MEC; summary of the method: as §1
[9] = tested on: Aspergillus fumigatus; assay: Antifungal activity against cnaA deficient Aspergillus fumigatus Af293 assessed as abnormal hyphal growth by CLSI method; assay type: functional; details: read-out: MEC; summary of the method: as §1
[10] = tested on: Aspergillus fumigatus; assay: Antifungal activity against Aspergillus fumigatus Af293 expressing cnaA gene assessed as abnormal hyphal growth by CLSI method; assay type: functional; details: read-out: MEC; summary of the method: as §1
[11] = tested on: Aspergillus fumigatus; assay: Antifungal activity against Aspergillus fumigatus H237 expressing dominant-active rasA assessed as increase in chitin cell wall content at 1 ug/ml; assay type: functional, organism-based
Summary of the method: (§2)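 Cultures were grown at 10⁶ conidia/ml in RPMI 1640 with 1 μg/ml drug (single agent or combination) for 48 h at 37°C, 250 rpm. 5 mg of lyophilized mycelium was digested in saturated KOH at 130°C for 1 h, then ethanol-precipitated. Glucosamine was measured by nitrous acid deamination and MBTH/FeCl₃ colour, A650, against a 10 μg/ml glucosamine standard. Output is glucosamine equivalents (μg/ml), from biological triplicate.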

[12] = tested on: Aspergillus fumigatus; assay: Antifungal activity against Aspergillus fumigatus H237 expressing dominant-active rasA assessed as decrease in 1, 3-beta-D-glucan cell wall content at 1 ug/ml after 48 hrs by aniline blue assay; assay type: functional, organism-based
Summary of the method: (§3)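 10⁶ conidia/ml were grown in RPMI 1640 with or without drug for 48 h at 37°C, 250 rpm. Hyphae were washed in 0.1 M NaOH and lyophilized. 5 mg was taken into 1 M NaOH, sonicated and heated at 52°C for 30 min. Aniline blue mix (pH 9.5) was added for 30 min at 52°C. Fluorescence was read at ex 405/em 460 nm against a curdlan standard curve. Results are % change in RFU/mg versus untreated wild type, from five independent experiments.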

[13] = tested on: Aspergillus fumigatus; assay: Antifungal activity against cnaA deficient Aspergillus fumigatus Af293 assessed as decrease in 1, 3-beta-D-glucan cell wall content at 1 ug/ml by aniline blue assay; assay type: functional, organism-based; summary of the method: as §3
[14] = tested on: Aspergillus fumigatus; assay: Antifungal activity against Aspergillus fumigatus Af293 assessed as increase in chitin cell wall content at 1 ug/ml after 48 hrs; assay type: functional, organism-based; summary of the method: as §2
[15] = tested on: Aspergillus fumigatus; assay: Antifungal activity against Aspergillus fumigatus Af293 assessed as increase in calcofluor white staining og conidia at 1 ug/ml after 16 hrs by fluorescence microscopy; assay type: functional, organism-based
Summary of the method: (§4)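 10³ conidia/ml were grown on coverslips in RPMI 1640 with or without 1 μg/ml drug for 16 h at 37°C. Coverslips were stained with calcofluor white for 5 min at room temperature, rinsed and mounted. Fluorescence microscopy used a UV exposure fixed at 25 ms, set on the untreated wild type.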

[16] = tested on: Aspergillus fumigatus; assay: Antifungal activity against Aspergillus fumigatus Af293 assessed as decrease in 1, 3-beta-D-glucan cell wall content at 1 ug/ml after 48 hrs by aniline blue assay; assay type: functional, organism-based; summary of the method: as §3
[17] = tested on: Aspergillus fumigatus; assay: Antifungal activity against crzA deficient Aspergillus fumigatus Af293 assessed as decrease in 1, 3-beta-D-glucan cell wall content at 1 ug/ml by aniline blue assay; assay type: functional, organism-based; summary of the method: as §3
[18] = tested on: Aspergillus fumigatus; assay: Antifungal activity against cnaA deficient Aspergillus fumigatus Af293 assessed as increase in calcofluor white staining og conidia at 1 ug/ml after 16 hrss by fluorescence microscopy; assay type: functional, organism-based; summary of the method: as §4
[19] = tested on: Aspergillus fumigatus; assay: Antifungal activity against Aspergillus fumigatus H237 assessed as decrease in 1, 3-beta-D-glucan cell wall content at 1 ug/ml after 48 hrs by aniline blue assay; assay type: functional, organism-based; summary of the method: as §3
[20] = tested on: Aspergillus fumigatus; assay: Antifungal activity against crzA deficient Aspergillus fumigatus Af293 assessed as increase in chitin cell wall content at 1 ug/ml; assay type: functional, organism-based; summary of the method: as §2
[21] = tested on: Aspergillus fumigatus; assay: Antifungal activity against cnaA deficient Aspergillus fumigatus Af293 assessed as increase in chitin cell wall content at 1 ug/ml; assay type: functional, organism-based; summary of the method: as §2
[22] = tested on: Candida albicans; assay: Antifungal activity against Candida albicans SC5314 assessed as increase in chitin cell wall content at 0.125 ug/ml; assay type: functional
[23] = tested on: Aspergillus fumigatus; assay: Antifungal activity against Aspergillus fumigatus H237 assessed as increase in chitin cell wall content at 1 ug/ml after 48 hrs; assay type: functional, organism-based; summary of the method: as §2
[24] = tested on: Aspergillus fumigatus; assay: Antifungal activity against rasA deficient Aspergillus fumigatus H237 assessed as decrease in 1, 3-beta-D-glucan cell wall content at 1 ug/ml by aniline blue assay; assay type: functional, organism-based; summary of the method: as §3
[25] = tested on: Aspergillus fumigatus; assay: Antifungal activity against rasA deficient Aspergillus fumigatus H237 assessed as increase in chitin cell wall content at 1 ug/ml; assay type: functional, organism-based; summary of the method: as §2
[26] = tested on: Aspergillus fumigatus; assay: Antifungal activity against crzA deficient Aspergillus fumigatus Af293 assessed as increase in calcofluor white staining og conidia at 1 ug/ml after 16 hrss by fluorescence microscopy; assay type: functional, organism-based; summary of the method: as §4

CCCCCOc1ccc(-c2ccc(-c3ccc(C(=O)N[C@H]4C[C@@H](O)[C@@H](O)NC(=O)[C@@H]5[C@@H](O)[C@@H](C)CN5C(=O)[C@H]([C@@H](C)O)NC(=O)[C@H]([C@H](O)[C@@H](O)c5ccc(O)cc5)NC(=O)[C@@H]5C[C@@H](O)CN5C(=O)[C@H]([C@@H](C)O)NC4=O)cc3)cc2)cc1 [ANIDULAFUNGIN] ({pTerphenylCO(4''-OnC5H11)}-[Orn(4R-OH,5R-OH)]T[Hyp][hTyr(3S-OH,4S-OH)]T[Pro(3S-OH,4S-Me)]; lactam 1-C) gave a minimal effective concentration [1] of 0.125 µg/mL, a minimal effective concentration [2] of 2 µg/mL and a minimal effective concentration [3] of 0.0156 µg/mL. The Activity [4] was “Active”, the minimal effective concentration [5] was 0.0625 µg/mL and the minimal effective concentration [6] was 0.0156 µg/mL. For the same compound, the minimal effective concentration [7] was 0.0625 µg/mL, the minimal effective concentration [8] was 0.125 µg/mL and the minimal effective concentration [9] was 0.0039 µg/mL. For the same compound, the minimal effective concentration [10] was 0.0625 µg/mL.

In the case of CC[C@H](C)C[C@H](C)CCCCCCCCC(=O)N[C@H]1C[C@@H](O)[C@@H](NCCN)NC(=O)[C@@H]2[C@@H](O)CCN2C(=O)[C@H]([C@H](O)CCN)NC(=O)[C@H]([C@H](O)[C@@H](O)c2ccc(O)cc2)NC(=O)[C@@H]2C[C@@H](O)CN2C(=O)[C@H]([C@@H](C)O)NC1=O [CASPOFUNGIN], the minimal effective concentration [1] is reported as 1 µg/mL, the Activity [11] is reported as “Active” and the Activity [12] is reported as “Active”. The minimal effective concentration [2] was 8 µg/mL, the minimal effective concentration [3] was 0.25 µg/mL and the Activity [13] was “Active”. The Activity [14] was “Active”, the Activity [4] was “Active” and the Activity [15] was “inactive”. For the same compound, the Activity [16] was “Active”, the Activity [17] was “Active” and the minimal effective concentration [5] was 1 µg/mL. The Activity [18] was “inactive”, the Activity [19] was “Active” and the Activity [20] was “inactive”. The minimal effective concentration [6] was 0.5 µg/mL, the Activity [21] was “inactive” and the minimal effective concentration [7] was 1 µg/mL. The “fold change (FC)” value [22] was 2, the Activity [23] was “Active” and the Activity [24] was “Active”. For the same compound, the minimal effective concentration [8] was 1 µg/mL, the minimal effective concentration [9] was 0.25 µg/mL and the Activity [25] was “Active”. The Activity [26] was “Active” and the minimal effective concentration [10] was 1 µg/mL.
